A selection: hits, their analogues and other compounds. The true share with any hit is near 1.6%.
p97 inhibitor: inhibitors of human p97 ATPase, primary screen, biochemical; recombinant p97 ATPase, Kinase-Glo ATP luminescence, 3 h; inhibition, % at 8 µM; actives 0.42% (n = 220,000); Transitional endoplasmic reticulum ATPase (Homo sapiens), P55072; in the data active = inhibition above about 15%;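 note: 0% = DMSO vehicle and 100% = wells lacking enzyme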
UBC9 SUMO inh: inhibitors of in vitro SUMOylation cascade, primary screen, biochemical, HTRF, uHTS. actives 0.36% (n = 290,000). HTRF SUMOylation assay, SAE1/SAE2 + UBC9. AID 2006, 2009. inhibition, % at 35 µM; in the data active = inhibition above about 50%, passing the limit was not always enough; inconclusive = no clear call, values can overlap the other calls
Target sequence (P63279 whole entry, looked up): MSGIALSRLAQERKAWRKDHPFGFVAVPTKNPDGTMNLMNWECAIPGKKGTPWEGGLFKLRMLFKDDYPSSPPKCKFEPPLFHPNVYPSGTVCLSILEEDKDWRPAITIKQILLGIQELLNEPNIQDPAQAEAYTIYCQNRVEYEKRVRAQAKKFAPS
14-3-3 Bad inh: inhibitors of 14-3-3 zeta/Bad binding, primary screen, biochemical, TR-FRET, bovine 14-3-3 zeta | 14-3-3 protein zeta/delta (Bos taurus), P63103 | TR-FRET 14-3-3zeta/Dy647-pBad peptide displacement, 1 h | inhibition, % at 21.7 µM | actives 0.71% (n = 220,000);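 active = inhibition above about 70%, limit read from the data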;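 note: 0% = full 14-3-3 plus peptide FRET controls and 100% = background without 14-3-3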
NCF1 inh: p47phox/p22phox peptide binding inhibitors, primary screen, biochemical, uHTS, NADPH oxidase regulatory subunit | Neutrophil cytosol factor 1 (Homo sapiens), P14598 | fluorescence polarization, 2 h | inhibition, % at 24.7 µM | actives 0.53% (n = 220,000);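 note: 0% = p47phox with labelled peptide and 100% = labelled peptide alone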
Target sequence (P14598 whole entry, looked up): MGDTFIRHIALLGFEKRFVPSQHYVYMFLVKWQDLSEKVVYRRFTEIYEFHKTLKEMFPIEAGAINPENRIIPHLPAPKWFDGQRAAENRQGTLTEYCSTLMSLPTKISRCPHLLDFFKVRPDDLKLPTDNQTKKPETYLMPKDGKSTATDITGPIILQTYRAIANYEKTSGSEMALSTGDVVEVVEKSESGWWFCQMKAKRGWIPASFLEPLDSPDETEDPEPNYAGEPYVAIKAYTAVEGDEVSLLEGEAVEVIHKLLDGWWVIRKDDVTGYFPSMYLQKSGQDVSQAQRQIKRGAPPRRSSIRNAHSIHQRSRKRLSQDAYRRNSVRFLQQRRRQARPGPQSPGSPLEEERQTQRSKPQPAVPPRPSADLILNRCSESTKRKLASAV
eIF4E-4G inh: eIF4E–eIF4G protein interaction inhibitors, primary screen, biochemical, uHTS, TR-FRET, eIF4GI fragment. TR-FRET eIF4E-eIF4GI(517-606) binding, 2 h. inhibition, % at 21.7 µM. actives 0.37% (n = 220,000). AID 782, 2007;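 note: 0% = full FRET control wells and 100% = background wells lacking eIF4GI fragment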
Tb MetRS inh: T. brucei MetRS inhibitors, primary screen, biochemical, luminescence; purified T. brucei MetRS, ATP depletion, Kinase-Glo luminescence; inhibition, % at 11.9 µM; actives 0.4% (n = 360,000); AID 624268, 2012;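 active = inhibition above a per-plate cutoff of the control wells' mean inhibition plus 3 SD, cut at about 5.5% in these data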;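 note: 0% = DMSO wells median and 100% = median of wells with control inhibitor compound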
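Material: parasite MetRS enzyme / Replication: singlicate, one well per compound / Signal: luminescence of leftover ATP / Schedule: 2 h aminoacylation at 25 °C after 15 min preincubation / Medium: HEPES-MgCl2-KCl buffer plus DTT, spermine, BSA, pyrophosphatase / Doses: 11.9 µM single point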
p97 inh conf: p97 ATPase inhibitors, retest, confirmation, biochemical; shares compounds with p97 inhibitor; recombinant p97 ATPase, Kinase-Glo ATP luminescence; inhibition, % at 8 µM; actives 44% (n = 760);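 active = percent inhibition of p97 ATPase above a set limit, the primary screen's mean plus 3 SD, cut at about 15% in these data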;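 note: 0% = DMSO wells and 100% = wells lacking p97 protein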
* marks the source's active call; other numbers are inactive results; ? = inconclusive; / = no result shown; [ ] = remark or other dose.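 Rule for the calls, unless noted: active = inhibition above about 30% (limit read from the data); inactive = the rest.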

SMILES	p97 inhibitor	UBC9 SUMO inh	14-3-3 Bad inh	NCF1 inh	eIF4E-4G inh	Tb MetRS inh	p97 inh conf
CCCC(=O)c1c(NC(C)C)cc(C)oc1=O	3	-5	4	13	-1	-2	/
CC1=NN(c2ccc(C)c(C)c2)C(=O)/C1=C/c1ccc2c(c1)n(C)c(=O)n2C	25*	85*	-11	-3	0	0	-1
O=C(Nc1ccc2c(c1)OCCO2)C(c1ccncc1)n1c(=O)c(-c2cc3ccccc3[nH]2)nc2ccccc21 (centres undefined)	/	/	/	/	/	-1	/
O=c1c(NCCc2ccccc2)c(-c2ccccc2)c1=O	/	8	/	/	/	-1	/
Cc1ccc(S(=O)(=O)N(C)C[C@@H]2OCc3cnnn3CCCC(=O)N([C@@H](C)CO)C[C@H]2C)cc1	/	/	/	/	/	-2	/
Fc1ccc(-c2ccnc3nc(-n4cccc4)nn23)cc1	-1	38	16	-2	2	0	/
Nc1cccc2cnccc12	16*	88	-14	15	-8	0	8
Cc1ccccc1N1C(=O)CC(N(O)c2ccccc2)C1=O (centres undefined)	0	-6	-4	-9	4	-1	/
O=C(O)c1ccc(-n2ncc3c2/C(=C/c2cccc([N+](=O)[O-])c2)CC3)cc1	-1	31	-2	-18	-10	1	/
COc1ccccc1CNC(=O)C(C)Sc1ccsc1[N+](=O)[O-] (centres undefined)	20*	7	13	2	4	-1	8
O=c1c(-c2ccco2)nc2ccccc2n1C(c1ccccn1)c1nc2ccccc2[nH]1 (centres undefined)	/	/	/	/	/	-1	/
Cc1cc(NS(=O)(=O)c2ccc(NC(=O)CSc3nc4ncc(Cl)cc4[nH]3)cc2)nc(C)n1	2	21	5	-2	-5	3	/
O=C1NC(=S)S/C1=C\C=C\c1ccc([N+](=O)[O-])o1	45*	86*	87*	-19	20	1	18*
CC1(C)CC(=O)C2=C(C1)Nc1cc3c(cc1C2c1ccc(F)cc1)OCO3 (centres undefined)	7	37	-7	-11	-7	-1	/
O=C1c2ccc([N+](=O)[O-])cc2NC(c2ccco2)N1/N=C/c1ccco1 (centres undefined)	16*	18	1	4	4	0	8
c1cc(Nc2ncnc3sccc23)cc(-c2nnc3n2CCCCC3)c1	-2	1	-2	-15	1	0	/
Cn1ccc(-c2ccccc2)n1	0	5	-4	-1	-2	0	/
Cc1cc(Nc2nc3ccccc3nc2Cl)n(-c2ccccc2C)n1	15*	9	13	-15	1	-1	11
Cc1nn(Cc2ccccc2)c(C)c1NC(=O)CSc1nc2c(c(C(F)(F)F)n1)CCc1ccccc1-2	-7	24	33	42*	8	0	/
CCOc1ccc(N2C(=O)c3cccnc3C2Nc2ccc(Cl)cc2)cc1 (centres undefined)	0	24	15	-22	-11	0	/
CS(=O)(=O)Nc1ccc(-c2nnc3n2CCCCC3)cc1	/	3	/	/	/	-1	/
COc1ccc(S(=O)(=O)O/N=C2\CCCc3ccccc32)cc1	18*	6	23	42*	-4	0	4
CCS(=O)(=O)Nc1c(C(=O)O)[nH]c2ccccc12	20*	39	62	4	7	0	6
O=C(CSc1nc2ccc([N+](=O)[O-])cc2s1)c1ccc2ccccc2c1	17*	20	-5	-13	-4	-1	8
Cc1cccc(N=C2NC(=O)/C(=C/C=C/c3ccco3)S2)c1C	21*	58*	4	-23	10	1	12
SMILES	p97 inhibitor	UBC9 SUMO inh	14-3-3 Bad inh	NCF1 inh	eIF4E-4G inh	Tb MetRS inh	p97 inh conf
COc1cccc(OC)c1OCCNC(C)(C)C	0	24	36	5	0	-1	/
CC1=NN(c2ccc(S(=O)(=O)O)cc2C)C(=O)C1	6	84*	-8	3	-2	1	/
O=C(O)CCC(=O)c1ccc2ccc3cccc4ccc1c2c34	19*	28	7	-7	4	/	25*
CCOC(=O)C1CCN(C(=O)Nc2ccc(OCc3ccccc3)cc2)CC1	3	12	0	44*	2	0	/
O=C(Nc1nccs1)c1cccc(N2C(=O)c3cccc4c([N+](=O)[O-])ccc(c34)C2=O)c1	-1	30	77*[fluorescence artefact?]	19	-40	0	/
O=C(O)c1ccc(CS(=O)(=O)c2ccc(Br)cc2)cc1	/	13	/	/	/	0	/
Cc1ccc(S(=O)(=O)N2C[C@]3(O)C[C@@H]4C(=O)N(c5ccccc5)C(=O)[C@@H]4C[C@]3(OC(=O)Nc3c(C)noc3C)C2)cc1	/	/	/	/	/	-1	/
O=C(N=Nc1c(O)n(Cc2ccccc2)c2ccccc12)c1ccc(O)cc1	-7	-1	3	-3	-1	1	/
COc1ccc(Cl)cc1C(=O)Nc1cccc(-c2ccc3nncn3n2)c1	5	51*	17	33*	29	-1	/
O=C(COC(=O)c1ccc2c(c1[N+](=O)[O-])C(=O)c1ccccc1C2=O)NC1CC1	23*	12	-1	-59	8	0	29*
Cc1ccccc1CN1C(=O)CN(S(C)(=O)=O)CC1(C)C(=O)NCc1ccccc1 (centres undefined)	/	/	/	/	/	0	/
COc1cc(/C=C2/CC/C(=C/c3ccc(O)c(OC)c3)C2=O)ccc1O	35*	21	-4	-38	13	-1	17*
Nc1c(C(=O)O)sc2nc(-c3ccccc3)cc(-c3ccccc3)c12	23*	37	-5	-22	1	0	7
O=C(NCc1ccccn1)C(=O)C1C(=O)Nc2ccccc21 (centres undefined)	9	-15	0	39*	4	0	/
Cc1cc(Nc2ccccc2)nc(-c2ccccc2O)n1	25*	0	-11	-18	5	-1	40*
CC1CCN(c2c(NCC3CCC(C(=O)NC4CCCCCC4)CC3)c(=O)c2=O)CC1 (centres undefined)	-6	-2	86*	-8	-2	3	/
O=C(C[C@H]1C(=O)N(c2ccc(Br)cc2)C[C@@H]1Cc1ccccc1)Nc1ccccc1	/	/	/	/	/	0	/
NC(=O)CC1Nc2cccc3cccc(c23)NC1=O (centres undefined)	35*	11	9	4	-1	0	9
